Source: PubChem BioAssay (several laboratories)
The list is not random: actives were taken first. Their share in the collection is about 2.9%.
SENP7 inh – blocks the human protease SENP7. inhibition, % at 5 µM. AID 434973. actives 1.5% (n = 330,000). recombinant SENP7, Z-RLRGG-aminoluciferin luminescence, 40 min;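 active means inhibition above about 50% at the single test dose, limit read from the data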;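 further: plate controls were DMSO with enzyme for no effect and no enzyme buffer wells for full effect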
Target sequence (Q9BQF6 706-1050 limits assumed): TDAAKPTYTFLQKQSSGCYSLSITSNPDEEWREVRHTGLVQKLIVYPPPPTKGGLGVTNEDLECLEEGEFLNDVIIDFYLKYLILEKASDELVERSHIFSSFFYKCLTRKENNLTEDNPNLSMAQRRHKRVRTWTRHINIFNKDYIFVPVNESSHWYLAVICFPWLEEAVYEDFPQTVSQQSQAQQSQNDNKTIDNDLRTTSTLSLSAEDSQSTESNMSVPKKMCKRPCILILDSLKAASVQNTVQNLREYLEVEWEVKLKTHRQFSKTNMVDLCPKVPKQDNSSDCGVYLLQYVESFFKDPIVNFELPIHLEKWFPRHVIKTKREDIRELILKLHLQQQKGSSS
HSP90 inh – blocks HSP90-mediated luciferase refolding in reticulocyte lysate | Rabbit reticulocyte lysate, luciferase refolding luminescence, 3 h | inhibition, % at 5.6 µM | actives 0.91% (n = 290,000);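 active means inhibition above the screen-wide mean plus 3 SD, computed separately per campaign, cut at about 16% in these data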;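 further: 0% = DMSO wells and 100% = 60 µM geldanamycin wells; inhibitors lower the luminescence because luciferase stays unfolded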
SENP1 FRET inh – inhibitors of human SENP1 SUMO protease catalytic domain | AID 624204 | inhibition, % at 10 µM | recombinant SENP1 catalytic domain, CyPet-SUMO1-YPet FRET cleavage | Q9P0U3 | actives 0.21% (n = 360,000);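 active means inhibition at least 30% at 10 µM, raw YFP signal under a set limit, fluorescence ratio 0.5 to 1.5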;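 further: 0% = enzyme with DMSO and 100% = no enzyme wells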
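Test system: hSENP1 catalytic domain, recombinant; Amount: 20 pM final SENP1 enzyme; Medium: Tris pH 8 buffer plus EDTA, NaCl, BME, BSA, NP40, catalase; Schedule: 50 min enzyme reaction, room temperature, light-protected; Technique: FRET fluorescence in CFP and YFP emission channels; Controls: no-enzyme wells low, DMSO-plus-enzyme wells high control.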
SENP8 block-1 – blocks human SENP8 cleavage of Nedd8 substrate; recombinant SENP8, Nedd8 substrate fluorescence; inhibition, % at 20 µM; actives 0.64% (n = 360,000); AID 602440; in the data active means inhibition mostly above about 40%, no sharp cut-off; inactive means mostly below about 27%
SENP8 block-2 – SENP8 protease inhibition; actives 1.2% (n = 330,000); inhibition, % at 10 µM; AID 2540; purified SENP8, Z-RLRGG-aminoluciferin cleavage, luminescence; Q96LD8; in the data active means inhibition above about 50%
SENP6 block – inhibitors of human SENP6 protease. Q9GZR1. Recombinant SENP6 catalytic domain, aminoluciferin luminescence. inhibition, % at 10 µM. actives 1.8% (n = 330,000);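 active means inhibition above about 50% at the single tested dose, limit read from the data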;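 further: plate controls were DMSO wells with enzyme for no effect and DMSO wells lacking enzyme for full effect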
SENP8 confirm – confirmation of human SENP8 protease inhibitors; shares compounds with SENP7 inh; Recombinant SENP8, Z-RLRGG-aminoluciferin luminescence, 60 min; inhibition, % at 12.5 µM; actives 40% (n = 6,200); AID 488912;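 active means mean inhibition across replicates above about 50%, limit read from the data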
SENP6 conf – confirmation of human SENP6 protease inhibitors; actives 58% (n = 6,200); inhibition, % at 12.5 µM; shares compounds with SENP7 inh; recombinant SENP6, Z-RLRGG-aminoluciferin luminescence
SENP7 confirm – human SENP7 inhibition, confirmed. shares compounds with SENP7 inh. recombinant SENP7, Z-RLRGG-aminoluciferin luminescence, 40 min. inhibition, % at 12.5 µM. actives 69% (n = 6,200). AID 488917
Casp3 SENP sel – caspase-3 inhibition (SENP selectivity assay) | purified caspase-3, Z-DEVD-aminoluciferin luminescence, 60 min | shares compounds with SENP7 inh | actives 60% (n = 6,200) | AID 488918 | inhibition, % at 12.5 µM;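 active means mean inhibition above about 50%, limit read from the data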;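 further: plate controls were enzyme with DMSO for no effect and wells without caspase-3 for full effect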
Luc interf – interferes with luciferase luminescence in SENP counter-screen | shares compounds with SENP7 inh | Pre-incubated SENP8/Z-RLRGG-aminoluciferin, luciferase luminescence interference | inhibition, % at 12.5 µM | actives 39% (n = 6,200) | AID 488919;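 active means mean inhibition above about 50% when retested at one dose, limit read from the data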;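 further: plate controls were DMSO wells with completed reaction for no effect and substrate without enzyme for full effect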
The depositor's hits bear a star; . = no result shown.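 How the source made its calls, unless noted: active means mean inhibition above about 50% in the one-dose retest (limit read from the data); inactive means the rest.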

SMILES | SENP7 inh | HSP90 inh | SENP1 FRET inh | SENP8 block-1 | SENP8 block-2 | SENP6 block | SENP8 confirm | SENP6 conf | SENP7 confirm | Casp3 SENP sel | Luc interf
C/C(=N\NS(=O)(=O)c1ccc(C)c([N+](=O)[O-])c1)c1cccs1 | 1 | -2 | -2 | 8 | 0 | -23 | . | . | . | . | .
COc1ccc(-n2ncc3c(SCC(=O)OC(C)C)ncnc32)cc1 | . | . | 1 | -27 | . | . | . | . | . | . | .
OC1=C(O)c2nc3cc(F)ccc3nc21 | -2 | 1 | -12 | 17 | -1 | 11 | . | . | . | . | .
Cc1cc(N(C)C)ccc1N=Nc1ccc2ncccc2c1 | 96* | 3 | 8 | 24 | 92* | 92* | 90* | 96* | 49 | 43 | 56*
COC(=O)c1cc(S(=O)(=O)Nc2ccc(C)cn2)c[nH]1 | 3 | -2 | -2 | -216 | 6 | 7 | . | . | . | . | .
CSc1ncc(Cl)c(C(=O)NCc2cccnc2)n1 | 4 | 1 | 1 | 7 | -5 | 1 | . | . | . | . | .
O=C(Nc1ccc(C(=O)O)cc1)Nc1ccc(F)cc1F | 77* | 5 | 2 | 5 | 69* | 83* | 77* | 73* | 93* | 91* | 76*
CCOc1ccc2nc(NC(=O)Nc3ccccc3)sc2c1 | 36 | 2 | -1 | 11 | -7 | -3 | . | . | . | . | .
CCOC(=O)c1c(-c2ccc(F)cc2)csc1NC(=O)C1CC=CCC1C(=O)O (stereo not given) | -9 | 4 | 3 | -3 | -8 | -18 | . | . | . | . | .
Cc1nc2cc(NC(=O)c3ccc(S(=O)(=O)N(C)c4ccccc4)cc3)ccc2o1 | 3 | -1 | 1 | 5 | 3 | -13 | . | . | . | . | .
O=C(O)CCc1ccc(-c2ccc(Cl)cc2)o1 | 32 | 9 | 3 | 15 | 47 | 73* | 68* | 61* | 88* | 66* | 81*
COc1ccc(C(=O)C2CCCN(C(=O)c3csc(SC)n3)C2)cc1F (stereo not given) | . | . | 2 | 18 | . | . | . | . | . | . | .
O=C(O)c1ccccc1N/N=C\c1ccnc2ccccc12 | 38 | 4 | -22 | -29 | 90* | 94* | 12 | 100* | 103* | 97* | 94*
Cc1ccc(C(=O)Nc2ccc(S(=O)(=O)NC3=NCCCCC3)cc2)cc1S(=O)(=O)N1CCOCC1 | 2 | . | 3 | -4 | -8 | -11 | . | . | . | . | .
COc1cc2sc3ccc(C#CC4(O)CCCCC4)cc3c(=O)c2cc1OC | 99* | . | -116 | -473 | 94* | 98* | 66* | 70* | 91* | 81* | 24
N/C(=N\OC(=O)c1ccc(Cl)cc1)c1ccc(Cl)cc1 | 54* | -2 | 3 | 9 | -13 | 9 | 9 | 7 | 13 | 6 | -2
Cc1cc(C(F)(F)F)c(C#N)c(SCC(=O)Nc2nc3ccccc3s2)n1 | 91* | 30* | 57 | 19 | 89* | 80* | 20 | 16 | 12 | 20 | 2
CCN1C/C(=C/c2ccc(OC)c(O)c2)C(=O)/C(=C/c2ccc(OC)c(O)c2)C1 | 1 | 14 | 1 | 4 | 7 | -16 | . | . | . | . | .
Cc1nnc(NC(=O)c2ccc3ccccc3c2)s1 | 58* | -1 | -1 | -20 | -1 | 12 | -5 | -2 | -1 | 12 | -2
CCOc1ccccc1NC(=O)C(OC(=O)c1ccc(NC(=O)CC#N)cc1)c1ccccc1 (stereo not given) | -2 | . | -33 | -119 | 9 | -14 | . | . | . | . | .
CC(C)c1ccc(Nc2ncccc2C(=O)O)cc1 | 98* | 6 | 4 | 10 | 95* | 95* | 6 | 6 | 10 | 3 | 4
CC(=O)c1cccc(NC(=O)COc2ccccc2)c1 | -8 | 1 | -2 | 4 | -4 | -30 | . | . | . | . | .
